Screens deposited in PubChem by several laboratories.
This is a sample that favours compounds with a hit; in the whole collection about 29% have one here.
CYP2C9 inh = blockers of cytochrome P450 2C9 activity – biochemical, luminescence, ADME assay, primary screen; hit rate 20% among 96,000; P11712; CYP2C9 Supersomes, luciferin-H conversion; AID 777, 2007; inhibition, % at 5 µM;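 active = blocking of liver enzyme CYP2C9 beyond about 50% at 5 µM, limit read from the data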
Target sequence (P11712 whole entry, looked up): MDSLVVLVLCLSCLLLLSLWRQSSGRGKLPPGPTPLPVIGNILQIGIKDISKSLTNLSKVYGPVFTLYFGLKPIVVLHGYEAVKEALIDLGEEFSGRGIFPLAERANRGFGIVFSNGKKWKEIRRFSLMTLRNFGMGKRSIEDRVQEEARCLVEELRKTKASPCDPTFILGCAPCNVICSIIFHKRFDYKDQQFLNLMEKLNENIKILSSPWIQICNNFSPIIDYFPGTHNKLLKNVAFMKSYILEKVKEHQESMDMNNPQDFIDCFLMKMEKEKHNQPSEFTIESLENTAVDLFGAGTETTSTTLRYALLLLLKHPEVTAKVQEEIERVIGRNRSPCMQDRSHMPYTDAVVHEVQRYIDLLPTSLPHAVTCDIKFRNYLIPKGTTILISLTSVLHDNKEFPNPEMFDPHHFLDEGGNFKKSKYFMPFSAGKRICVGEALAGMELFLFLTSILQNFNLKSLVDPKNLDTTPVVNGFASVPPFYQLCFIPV
Ecoli WT expand = growth inhibitors of wild-type E. coli, primary screen, strain BW25113, expanded library, OD600; OD600 absorbance; growth inhibition, % at 100 µM; hit rate 0.15% among 98,000;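 active = growth inhibition above about 50% at one test dose, limit read from the data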;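 note: growth measured after 20 h incubation at 37 °C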
tolC growth inh = growth inhibitors of E. coli tolC mutant, primary screen, strain BW25113 ΔtolC::kan, 384-well | OD615 | growth inhibition, % at 10 µM (by protocol) | hit rate 2.2% among 65,000;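 active = growth inhibition at or above a cutoff equal to the mean over every tested compound plus 3 SD, cut at about 60% in these data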;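 note: growth measured after 20 h incubation at 37 °C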
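test system = E. coli BW25113 ΔtolC::kan bacteria | medium = LB with kanamycin 50 µg/mL | signal = OD at 615 nm | schedule = 37 °C, 20 h exposure | evaluation = % inhibition of E. coli growth | compound dosing = one dose of 10 µM final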
CYP2C19 inh = blockers of cytochrome P450 2C19 activity – biochemical, luminescence, ADME assay, primary screen; P33261; CYP2C19 Supersomes, luciferin-H EGE luminescence, 30 min; inhibition, % at 5 µM; hit rate 21% among 96,000;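 active = CYP2C19 inhibition above a set limit at 5 µM in the primary screen, cut at about 50% in these data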;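 note: plate controls were negative control wells for no effect and 2.5 mM tranylcypromine positive control for full effect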
CYP2C19 activ = human CYP2C19 activators, primary screen, biochemical, luminescence. 96,000 tested, under 10 active. recombinant CYP2C19, luciferin-H EGE luminescence; stronger effect = higher value; 0 = fully inhibited enzyme, 1 = untreated enzyme. Cytochrome P450 2C19 (Homo sapiens), P33261. activation factor at 5 µM;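 active = activation factor of at least 2 at 5 µM in the primary screen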;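 note: 0 = wells with 2.5 mM tranylcypromine and 1 = vehicle-only wells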
CYP2C9 act = human CYP2C9 activators, primary screen, biochemical, luminescence | recombinant CYP2C9, luciferin-H conversion; stronger effect = higher value; factor 1 = untreated enzyme, 0 = blocked | hit rate 1.4% among 96,000 | AID 1024, 2008 | Cytochrome P450 2C9 (Homo sapiens), P11712 | activation factor at 5 µM;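 active = activation factor of 2 or more for CYP2C9 at a 5 µM dose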;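 note: 0 = sulfaphenazole-blocked wells and 1 = vehicle-only wells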
An asterisk follows results filed as active; x = not tested or not shown.

SMILES	CYP2C9 inh	Ecoli WT expand	tolC growth inh	CYP2C19 inh	CYP2C19 activ	CYP2C9 act
CC1(C)OC(=O)N(c2cccnc2)C1(C)O (stereo not given)	-13	5	-19	-14	1.1	1.1
N#Cc1c[nH]n2c(=O)cc(Cc3ccccc3)nc12	43	10	-1	-2	1	0.6
O=C(Nc1cc(C(F)(F)F)ccc1N1CCOCC1)c1ccc(F)cc1	8	2	x	77*	0.2	0.9
CC(=O)C1=C(O)C(=O)N(c2ccc(S(N)(=O)=O)cc2)C1c1ccc([N+](=O)[O-])cc1 (stereo not given)	90*	-4	x	18	0.8	0.1
C=CCSc1nc2sc(-c3ccccc3)cc2c(=O)n1N	50*	-18	x	29	0.7	0.5
O=C(CSc1nnc2ccccn12)Nc1ncc(Cl)cc1Cl	-7	3	x	-1	1	1.1
CCCc1c(CC)c(=N)c2ccccc2n1C	12	0	-11	-8	1.1	0.9
CC(NC(=O)COc1ccccc1)C(c1ccccc1)N1CCN(C)CC1 (stereo not given)	14	-8	-15	46	0.5	0.9
COc1ccc2c(c1OC)C(=O)OC2CC(=O)c1ccc(N(C)C)cc1 (stereo not given)	-14	6	-11	9	0.9	1.1
O=C(COC(=O)C12CC3CC(CC(O)(C3)C1)C2)N1CCN(S(=O)(=O)c2ccc(Cl)cc2)CC1	x	-2	1	x	x	x
C=CCn1c(SC/C=C/c2ccccc2)nnc1-c1sc(N)nc1C	38	6	19	41	0.6	0.6
CC(CC(=O)Nc1ccc2c(c1)OCCO2)c1ccccc1 (stereo not given)	42	3	x	52*	0.5	0.6
COc1ccc(C2C3=C(Nc4ncnn42)c2ccccc2CCC3)cc1 (stereo not given)	68*	4	34	92*	0.1	0.3
CCCc1ccc(OCC(O)CN2CCN(c3ccccc3)CC2)cc1 (stereo not given)	38	-2	25	73*	0.3	0.6
Cc1nnc(SCC(=O)NC(C)(C)C)n1CCc1ccccc1	x	x	-15	x	x	x
O=C(N/N=C/c1cc([N+](=O)[O-])ccc1N1CCNCC1)c1ccc([N+](=O)[O-])cc1	4	5	x	6	0.9	1
CCOC(=O)c1c(-c2cccs2)csc1NC(=O)CSc1ncn[nH]1	95*	-2	46	86*	0.1	0.1
COc1ccc(-c2nnc3n2N=C(c2ccccc2)CS3)cc1OC	76*	x	9	52*	0.5	0.2
Cc1c(C(=O)NCc2ccc3c(c2)OCO3)oc2ccc(S(=O)(=O)N3CCCCC3)cc12	59*	-13	11	13	0.9	0.4
COc1ccccc1CNS(=O)(=O)c1c(C)[nH]c(=O)[nH]c1=O	-12	-6	x	15	0.8	1.1
CCOC(=O)c1cnn(-c2ncnc3c2oc2ccccc23)c1N	31	x	-18	27	0.7	0.7
COC(=O)C(Cc1cnc(Cl)s1)(C(=O)OC)c1ccccc1[N+](=O)[O-]	65*	3	x	94*	0.1	0.3
CCOC(=O)CNC(=O)CSc1nnc(-c2ccco2)n1N	-14	3	-15	-13	1.1	1.1
COc1cccc(CNS(=O)(=O)c2cc(Br)cc3c2N(C(C)=O)C(C)C3)c1 (stereo not given)	-110	-8	x	74*	0.3	2.1*
CCOC(=O)c1[nH]c(C)c(C(=O)OCC(=O)N2CCCCC2C)c1C (stereo not given)	72*	2	-1	23	0.8	0.3
SMILES	CYP2C9 inh	Ecoli WT expand	tolC growth inh	CYP2C19 inh	CYP2C19 activ	CYP2C9 act
CCc1nnc(NC(=O)CSc2nnc(-c3ccoc3C)n2-c2ccc(C)cc2)s1	66*	3	16	64*	0.4	0.3
COc1cccc(Cn2nnc(C(=O)Nc3cc(Cl)ccc3OC)c2N)c1	-106	-7	11	-4	1	2.1*
Cc1cc(N(C)Cc2ccccc2)nc(-c2ccccc2)n1	80*	-15	26	96*	0	0.2
CCc1ccccc1NC(=O)C1C(c2ccccc2)C1(Cl)Cl (stereo not given)	-17	-3	x	45	0.5	1.2
Cc1ccc(S(=O)(=O)N(CCC(=O)O)Cc2ccc(Cl)cc2)cc1	54*	-5	x	37	0.6	0.5
O=C(CCNS(=O)(=O)c1cccc2nsnc12)NC1CCN(Cc2ccccc2)CC1	1	5	-8	5	1	1
N#Cc1c(N)c(C(=O)c2ccccc2)n2c1CCC2	-15	6	-11	51*	0.5	1.1
O=C(/C=N/O)NCc1ccncc1	11	-8	-14	-3	1	0.9
Cc1onc(-c2ccccc2Cl)c1-c1nc(-c2ccncc2)no1	88*	3	x	99*	0	0.1
CCOc1ccc(N(C)S(=O)(=O)c2ccc3[nH]cc(C(=O)NCC4CCCO4)c(=O)c3c2)cc1 (stereo not given)	74*	-9	11	24	0.8	0.3
NC(=S)NNC(=O)c1ccccc1	3	-2	x	-7	1.1	1
CCCCN(CC)CCNS(=O)(=O)c1ccc2c(c1)oc(=O)n2C	0	9	-20	2	1	1
CN(C)CC(C)(C)CNS(=O)(=O)c1ccc(Cl)c(Cl)c1	50*	-9	x	83*	0.2	0.5
CCN(CC)C(=O)CC(c1ccccc1)c1ccco1 (stereo not given)	5	3	x	21	0.8	1
Cc1nc(N2CCN(Cc3ccc4c(c3)OCO4)CC2)c2oc3ccccc3c2n1	x	x	95*	x	x	x
Cc1nc(SCC(=O)N2CCN(c3ccccc3)CC2)c2c(=O)n(C)c(=O)n(C)c2n1	x	x	-5	x	x	x
COc1cccc(C(=O)CN2CCN(S(=O)(=O)c3ccc(Br)cc3)CC2)c1	4	0	-1	21	0.8	1
Cc1cc(NC2CCCCC2)nc(N2CCOCC2)n1	11	4	-7	7	0.9	0.9
COc1cccc(NC(=O)CCN2C(=O)c3ccccc3S2(=O)=O)c1	18	10	x	50	0.5	0.8
Cc1ccc(NC(=O)c2cnc3scc(C)n3c2=O)c(C)c1	x	x	-3	x	x	x
